Data from PubChem BioAssay AID624411 (The Scripps Research Institute Molecular Screening Center, 2012).
Activity calls are given as the source filed them.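 Rule for the calls: active = compounds blocking BCL-xL binding with IC50 of 10 µM or lower; inactive = the rest.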

Target: Bcl-2-like protein 1 (Homo sapiens) (UniProt Q07817)
Test: Bcl-xL inhibition by probe candidates, late-stage follow-up, counter-screen for MCL1-BIM inhibitor project, biochemical, fluorescence polarization, probe report (AID 624411)
Settings: GST-BCL-xL / FITC-Bim BH3 fluorescence polarization
How it was run: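 System: purified GST-Bcl-xL protein / Amount: 12.5 nM GST-Bcl-xL / Buffer or medium: 1x PBS supplemented with 0.001% Brij detergent / Probe or stimulus: FITC-labelled Bim BH3 peptide probe at 4 nM / Timing: compound incubation 20 min at room temperature / Signal: fluorescence polarization, mP / Measure: IC50 from curve fit at 50% inhibition level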

Bcl-2-like protein 1 (Homo sapiens), sequence (Q07817 whole entry, looked up): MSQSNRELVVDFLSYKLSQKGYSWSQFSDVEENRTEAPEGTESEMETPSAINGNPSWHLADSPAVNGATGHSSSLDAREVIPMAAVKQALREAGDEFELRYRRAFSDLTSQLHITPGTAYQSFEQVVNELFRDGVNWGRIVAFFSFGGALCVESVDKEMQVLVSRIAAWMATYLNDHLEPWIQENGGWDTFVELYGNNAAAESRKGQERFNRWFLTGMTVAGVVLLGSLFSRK

**Q.** Which IC50 does the source give for `CCN1CCN(C(c2ccc(C(F)(F)F)cc2)c2ccc3cccnc3c2O)CC1` (stereo unspecified) here?
**A.** Its IC50 is > 40 µM (inactive).
